Results published in ChEMBL document CHEMBL3817732, “Rational Design of Calpain Inhibitors Based on Calpastatin Peptidomimetics” (J Med Chem, 2016).
Activity calls are given as the source filed them. No cut-off for these calls is given here.

Experiments:
Rattus norvegicus [1] = organism: Rattus norvegicus; assay: Inhibition of rat calpain-1 assessed as cleavage of (EDANS)-EPLFAERK-(DABCYL) at 100 uM in presence of CaCl2 by fluorescence spectrometer relative to control
Papain (Carica papaya) = biological target: T1, Papain (Carica papaya) (UniProt P00784); assay: Inhibition of papaya papain assessed as cleavage of (EDANS)-EPLFAERK-(DABCYL) at 100 uM by fluorescence spectrometer
T1 sequence (whole entry): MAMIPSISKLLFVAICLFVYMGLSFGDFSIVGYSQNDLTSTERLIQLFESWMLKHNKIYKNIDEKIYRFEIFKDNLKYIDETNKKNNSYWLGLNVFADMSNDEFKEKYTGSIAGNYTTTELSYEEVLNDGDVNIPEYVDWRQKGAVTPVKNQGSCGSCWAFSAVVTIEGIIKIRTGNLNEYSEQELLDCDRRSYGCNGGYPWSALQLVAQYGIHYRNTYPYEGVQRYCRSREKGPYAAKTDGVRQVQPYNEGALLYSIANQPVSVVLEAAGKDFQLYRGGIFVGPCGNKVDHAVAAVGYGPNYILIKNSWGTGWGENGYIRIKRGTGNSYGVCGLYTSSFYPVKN

[2] = Competitive inhibition of rat recombinant C-terminal His-tagged calpain-2 expressed in Escherichia coli BL21(DE3) using (EDANS)-EPLFAERK-(DABCYL) as substrate assessed as enzyme/inhibitor complex in presence of CaCl2 by Michaelis-Menten plot analysis
Rattus norvegicus [3] = organism: Rattus norvegicus; assay: Inhibition of rat recombinant C-terminal His-tagged calpain-2 expressed in Escherichia coli BL21(DE3) assessed as cleavage of (EDANS)-EPLFAERK-(DABCYL) at 100 uM in presence of CaCl2 by fluorescence spectrometer relative to control
Rattus norvegicus [4] = organism: Rattus norvegicus; assay: Activation of rat recombinant calpain-1 protease core expressed in Escherichia coli BL21(DE3) assessed as cleavage of (EDANS)-EPLFAERK-(DABCYL) at 100 uM in presence of CaCl2 by fluorescence spectrometer
[5] = biological target: Procathepsin L (Homo sapiens) (UniProt P07711); assay: Inhibition of human liver cathepsin L assessed as cleavage of Z-FR-AMC at 100 uM by fluorescence spectrometer
Sequence of Procathepsin L (Homo sapiens) (P07711 114-333 limits assumed): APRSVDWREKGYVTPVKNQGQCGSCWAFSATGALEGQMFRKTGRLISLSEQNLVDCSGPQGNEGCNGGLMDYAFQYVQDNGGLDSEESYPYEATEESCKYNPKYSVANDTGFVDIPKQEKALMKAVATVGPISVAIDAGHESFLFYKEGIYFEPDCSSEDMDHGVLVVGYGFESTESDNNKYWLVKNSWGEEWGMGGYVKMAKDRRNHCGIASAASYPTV

Rattus norvegicus [6] = organism: Rattus norvegicus; assay: Inhibition of rat recombinant calpain-1 protease core expressed in Escherichia coli BL21(DE3) assessed as cleavage of (EDANS)-EPLFAERK-(DABCYL) at 100 uM in presence of CaCl2 by fluorescence spectrometer
[7] = Mixed-type inhibition of rat recombinant C-terminal His-tagged calpain-2 expressed in Escherichia coli BL21(DE3) using (EDANS)-EPLFAERK-(DABCYL) as substrate assessed as enzyme/substrate/inhibitor complex in presence of CaCl2 by Michaelis-Menten plot analysis
[8] = Mixed-type inhibition of rat recombinant C-terminal His-tagged calpain-2 expressed in Escherichia coli BL21(DE3) using (EDANS)-EPLFAERK-(DABCYL) as substrate assessed as enzyme/inhibitor complex in presence of CaCl2 by Michaelis-Menten plot analysis
[9] = Non-competitive inhibition of rat recombinant C-terminal His-tagged calpain-2 expressed in Escherichia coli BL21(DE3) using (EDANS)-EPLFAERK-(DABCYL) as substrate assessed as enzyme/substrate/inhibitor complex in presence of CaCl2 by Michaelis-Menten plot analysis
[10] = Non-competitive inhibition of rat recombinant C-terminal His-tagged calpain-2 expressed in Escherichia coli BL21(DE3) using (EDANS)-EPLFAERK-(DABCYL) as substrate assessed as enzyme/inhibitor complex in presence of CaCl2 by Michaelis-Menten plot analysis
[11] = Competitive inhibition of porcine erythrocyte calpain-2 using Suc-Leu-Tyr-AMC as substrate; set-up: species or system Sus scrofa
Rattus norvegicus [12] = organism: Rattus norvegicus; assay: Binding affinity to rat recombinant C-terminal His-tagged calpain-2 C105S mutant expressed in Escherichia coli BL21(DE3) at 25 to 50 uM in presence of CaCl2 and trypsin by MALDI-TOFpeptide fingerprinting method
Summary of the method: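 The mixture is exposed to long-wave UV for 2.5 h, with a DMSO control. Photoadducts are tryptically digested and identified by MALDI-TOF mass fingerprinting.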

[13] = Inhibition of calpain-1 (unknown origin) using H-Glu(Edans)-Pro-Leu-Phe-Ala-Glu-Arg-Lys(Dabcyl)-OH as substrate measured every 13 secs for 1 hr by fluorescence assay

Compound	inhibition (Rattus norvegicus [1])	inhibition (Papain (Carica papaya))	inhibition (Rattus norvegicus [3])	inhibition [5] [%]	also measured
CC(C)[C@H](NC(=O)C/N=C1\N[C@@H](C)[C@@H](C(=O)NC(C)(C)C)N2CCC[C@H]12)C(=O)N[C@H](CCCN)C(=O)O	–	–	79%	17	–
C[C@H](NC(=O)C/N=C1\N[C@@H](C)[C@@H](C(=O)NC(C)(C)C)N2CCC[C@H]12)C(=O)N[C@H](CCCN)C(=O)O	54%	–	66%	–	–
CC[C@H](C)[C@H](NC(=O)C/N=C1\N[C@@H](C)[C@@H](C(=O)NC(C)(C)C)N2CCC[C@H]12)C(=O)N[C@H](CCCN)C(=O)O	14%	–	67%	–	–
C[C@@H]1NC(=O)[C@H](CCCN)NC(=O)CNC(=O)[C@H](CO)NC(=O)CNC(=O)[C@@H]2CCCN2[C@@H]1C(=O)NC(C)(C)C	38%	inactive	78%	> 85	Ki [7]: 45.6 µM; Ki [8]: 20.3 µM; Activity (Rattus norvegicus [4]): Active
C[C@@H]1N/C(=N\CC(=O)N[C@@H](Cc2ccccc2)C(=O)N[C@H](CCCN)C(=O)O)[C@H]2CCCN2[C@@H]1C(=O)NC(C)(C)C	28%	–	39%	–	–
H-DPMSSTYIEELGKREVTIPPKYRELLA-OH	–	–	–	–	Ki [11]: 0.0087 µM; Ki [2]: 0.0168 µM
CC[C@H](C)[C@H](NC(C)=O)C(=O)N1CCC[C@H]1C(=O)N1CCC[C@H]1C(=O)N[C@@H](CCCCN)C(=O)N[C@@H](Cc1ccc(O)cc1)C(=O)N[C@H]1CSSC[C@@H](C(N)=O)NC(=O)[C@H](CC(C)C)NC(=O)[C@H](CC(C)C)NC(=O)[C@H](CCC(=O)O)NC1=O	–	–	–	–	Ki [13]: 10.2 µM

Continued, in another order:

inhibition (Rattus norvegicus [1])	inhibition (Papain (Carica papaya))	inhibition (Rattus norvegicus [3])	inhibition [5] [%]	Compound	also measured
Active	inactive	> 85%	> 85	CC(C)C[C@H](/N=C1\N[C@@H](C)[C@@H](C(=O)NC(C)(C)C)N2CCC[C@H]12)C(=O)N[C@@H](CCCCN)C(=O)NCC(=O)O	Ki [2]: 12.2 µM; Activity (Rattus norvegicus [4]): Active
45%	inactive	84%	> 85	CC(C)C[C@@H]1NC(=O)[C@H](C)NC(=O)CNC(=O)[C@@H]2CCCN2[C@H](C(=O)NC(C)(C)C)[C@H](C)NC(=O)[C@H](CCCCN)NC1=O	inhibition (Rattus norvegicus [6]): Active; Ki [2]: 16.6 µM
Active	inactive	16%	> 32	CC(C)C[C@@H](NC(=O)C/N=C1\N[C@@H](C)[C@@H](C(=O)NC(C)(C)C)N2CCC[C@H]12)C(=O)N[C@H](CCCN)C(=O)O	inhibition (Rattus norvegicus [6]): Active; Ki [9]: 119 µM; Ki [10]: 154 µM
–	–	Active	–	CC(C)C[C@@H]1NC(=O)[C@H](C)NC(=O)CNC(=O)[C@@H]2CCCN2[C@H](C(=O)NC(C)(C)C)[C@H](CSC2CC(=O)N(c3cccc(C(=O)c4ccccc4)c3)C2=O)NC(=O)[C@H](CCCCN)NC1=O (stereo partly specified)	inhibition (Rattus norvegicus [12]): Active
–	–	Active	–	CC(C)C[C@H](NC(=O)C/N=C1\N[C@@H](CSC2CC(=O)N(c3cccc(C(=O)c4ccccc4)c3)C2=O)[C@@H](C(=O)NC(C)(C)C)N2CCC[C@H]12)C(=O)N[C@H](CCCN)C(=O)O (stereo partly specified)	inhibition (Rattus norvegicus [12]): Active
